ChEMBL document CHEMBL1150855, “Five new prenylated stilbenes from the root bark of Lonchocarpus chiricanus” (2001)
In brackets after ≈: the same amount, converted by molar mass. Activity calls are given as the source filed them. No cut-off for these calls is given here.

What was measured:
[1] = system: Cladosporium cucumerinum; assay: Antifungal activity against Cladosporium cucumerinum assessed as minimum concentration required to inhibit fungal growth after 2 to 3 days by bioautographic TLC assay; format: functional
In short: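 Stocks at 1 mg/mL in dichloromethane (nystatin in MeOH), geometrically diluted over 1 to 0.015 mg/mL. 10 µL of each dilution applied to silica gel TLC plates. Plates then covered with C. cucumerinum in nutritive medium and held 2-3 days in a moist atmosphere. Clear zones read against a dark grey background. Value is the minimal amount (µg) inhibiting growth; nystatin reference.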

[2] = system: Cladosporium cucumerinum; assay: Antifungal activity against Cladosporium cucumerinum after 24 hrs by agar-dilution assay; format: functional
In short: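 Test solutions made by geometric dilution in DMSO from a 3 mg/mL DMSO stock, added to Sabouraud agar in wells at a final 60 to 3 µg/mL. C. cucumerinum suspended in distilled water and spread over the agar. Plates sealed hermetically, 30 °C for 24 h. Value is the MIC (µg/mL). Compound-free growth controls; duplicates; nystatin reference at 10 to 0.1 µg/mL.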

[3] = system: Aedes aegypti; assay: Larvicidal activity against Aedes aegypti larvae assessed as minimum concentration required to kill all larvae after 24 hrs by dilution test; format: functional
In short: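 Roughly 10 A. aegypti larvae per tube in tap water. Compound added from geometric dilutions of a 1 mg/100 µL DMSO stock, with the volume made up to 10 mL, for final 50 to 1 ppm. Tubes kept in darkness at 26-28 °C for 24 h, then lethality scored under lab light. Value is the minimal concentration (ppm) killing all larvae.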

[4] = system: Cladosporium cucumerinum; assay: Antifungal activity against Cladosporium cucumerinum at 100 ug after 2 to 3 days by bioautographic TLC assay; format: functional, organism-based
In short: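 Compounds in dichloromethane (1 mg/mL stock) were geometrically diluted across 1 to 0.015 mg/mL, and 10 µL of each dilution was applied to silica gel TLC plates. Plates were covered with C. cucumerinum in nutritive medium and incubated 2-3 days in moist boxes. The read-out was the minimal amount (µg) giving a clear inhibition zone on a dark gray background, up to 100 µg. Nystatin in MeOH served as the reference.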

| Compound | Activity [1] | MIC [2] | Activity [3] | Activity [4] |
| --- | --- | --- | --- | --- |
| NYSTATIN | 0.2 µg | 1 µg/mL | – | – |
| C=C(C)[C@H]1Cc2c(ccc3c2O[C@@H]2COc4cc(OC)c(OC)cc4[C@@H]2C3=O)O1 [ROTENONE] | – | – | 3 ppm | – |
| CC(C)=CCc1c(O)cc(/C=C/c2ccccc2)cc1O [CHIRICANINE A] | 5 µg | 30 µg/mL (≈ 107 µM) | 6 ppm | – |
| CC(C)=CCc1c(O)cc2c(c1/C=C/c1ccccc1)CC(O)C(C)(C)O2 (stereo unspecified) [CHIRICANINE D] | – | – | >50 ppm | inactive |
| COc1cc(/C=C/c2ccccc2)cc(OC)c1 [3,5-O-DIMETHYLPINOSYLVIN] | – | – | 3 ppm | inactive |
| CC(C)=CCc1c(O)cc(O)c(CC=C(C)C)c1/C=C/c1ccccc1 [LONGISTYLINE D] | – | – | 6 ppm | inactive |
| CC1(C)Oc2cc(/C=C/c3ccccc3)cc(O)c2C[C@@H]1O [CHIRICANINE B] | – | – | >50 ppm | inactive |
| COc1c(CC=C(C)C)c(O)cc(/C=C/c2ccccc2)c1CC=C(C)C [CHIRICANINE C] | – | – | >50 ppm | inactive |
